Experimental findings from ChEMBL document CHEMBL3525966, “Compartmental and enzyme kinetic modeling to elucidate the biotransformation pathway of a centrally acting antitrypanosomal prodrug” (Drug Metab Dispos, 2013) are described below.

For orientation: Vmax means the top rate of the reaction or transport when substrate is in excess.

The nature of data set [1]: Drug metabolism in sandwich-cultured human hepatocytes treated with 10 uM DB868 after 4 hrs of incubation by HPLC-MS/MS analysis. The format is ADME, cell-based, Hepatocyte. An outline of the steps: (§1)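 Sandwich-cultured hepatocytes were used on day 5 (human) or day 4 (rat) and rinsed with warm phenol-red-free DMEM. They were then exposed to 10 µM DB868 (0.1–0.2% DMSO) at 37°C. Medium and methanol/water cell lysates were collected at 0.5, 2, 4 and 24 h. Analytes were quantified by HPLC/MS/MS with deuterated internal standards; protein by Bradford. Replicates: 6 (human) or 4 (rat).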

The target in data set [2] is T1, Cytochrome P450 1A2 (Rattus norvegicus, UniProt P04799).
T1 sequence (P04799 whole entry): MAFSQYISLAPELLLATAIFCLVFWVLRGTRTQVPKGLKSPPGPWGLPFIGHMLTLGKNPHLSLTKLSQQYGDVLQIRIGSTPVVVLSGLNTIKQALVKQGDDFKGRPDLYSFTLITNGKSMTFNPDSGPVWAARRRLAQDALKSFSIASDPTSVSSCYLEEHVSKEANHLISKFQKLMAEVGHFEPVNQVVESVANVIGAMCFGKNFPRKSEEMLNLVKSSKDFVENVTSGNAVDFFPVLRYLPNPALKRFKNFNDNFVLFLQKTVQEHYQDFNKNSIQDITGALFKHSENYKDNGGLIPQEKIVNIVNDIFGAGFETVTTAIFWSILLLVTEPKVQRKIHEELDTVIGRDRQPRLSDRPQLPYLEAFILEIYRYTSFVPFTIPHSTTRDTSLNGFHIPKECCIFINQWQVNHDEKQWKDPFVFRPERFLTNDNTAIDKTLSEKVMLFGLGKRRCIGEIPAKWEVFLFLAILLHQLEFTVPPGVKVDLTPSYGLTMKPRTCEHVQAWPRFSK
The experiment in a line: Drug metabolism in rat recombinant CYP1A2 treated with at 5 uM DB868 after 180 mins incubation by HPLC-UV chromatography. The format is ADME. As to conditions: recombinant enzyme, 15 min, in the assay text read “15 mins” for “180 mins”. An outline of the steps: (§2)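 Insect-cell-expressed human or rat P450 (with NADPH-P450 reductase, some also with cytochrome b5) at 0.1 pmol/µL in 100 mM potassium phosphate pH 7.4 with 10 mM MgCl2. DB868 (for M1) or M1 (for M2) was added at 5 µM (0.5% DMSO) and started with 2 mM NADPH. Stopped after 15 min with ice-cold acetonitrile, then HPLC-UV. Duplicate incubations.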

Data set [3] addresses T2, Cytochrome P450 1A2 (Homo sapiens, UniProt P05177).
T2 sequence (P05177 whole entry): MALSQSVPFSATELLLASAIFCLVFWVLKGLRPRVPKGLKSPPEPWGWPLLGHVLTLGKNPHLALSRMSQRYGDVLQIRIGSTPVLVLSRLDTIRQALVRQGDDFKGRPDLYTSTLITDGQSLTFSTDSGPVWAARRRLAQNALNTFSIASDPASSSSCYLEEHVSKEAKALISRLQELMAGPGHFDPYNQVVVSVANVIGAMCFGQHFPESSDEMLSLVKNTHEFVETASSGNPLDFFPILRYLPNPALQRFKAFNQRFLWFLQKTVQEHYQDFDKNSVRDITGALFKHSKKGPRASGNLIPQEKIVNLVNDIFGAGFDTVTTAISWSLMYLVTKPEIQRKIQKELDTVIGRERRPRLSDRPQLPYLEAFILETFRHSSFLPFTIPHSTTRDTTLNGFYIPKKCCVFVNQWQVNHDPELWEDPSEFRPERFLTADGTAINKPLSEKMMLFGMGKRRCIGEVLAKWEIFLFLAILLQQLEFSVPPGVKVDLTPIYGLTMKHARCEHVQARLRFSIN
The experiment in a line: Activity at human recombinant CYP1A2-mediated drug metabolism treated with 5 uM DB868 after 180 mins incubation by HPLC-UV chromatography. The class given is ADME. As to conditions: recombinant enzyme, 15 min, in the assay text read “15 mins” for “180 mins”. The method, boiled down: as §2

Data set [4] in a line: Drug metabolism in sandwich-cultured human hepatocytes treated with 10 uM DB868 after 24 hrs of incubation by HPLC-MS/MS analysis. The class given is ADME, cell-based, Hepatocyte. An outline of the steps: as §1
For data set [5], the system named is Liver microsome. The experiment in a line: Prodrug conversion in human liver microsomes assessed as elution time treated with 10 uM DB868 after 180 mins incubation by HPLC-UV chromatography. The format is ADME. As to conditions: 3 h. An outline of the steps: (§3)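 HLM or RLM (0.5 mg/mL) were incubated in triplicate in 100 mM phosphate pH 7.4 with 10 mM MgCl2 and an NADPH-regenerating system (1 mM NADP+, glucose 6-phosphate, G6PDH). DB868 was 10 µM. Sampled up to 180 min. Prodrug and metabolites were measured by HPLC-UV at 359 nm and expressed relative to initial prodrug; DB829 LLOQ 50 nM.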

The test system of data set [6] is Liver microsome. The experiment in a line: Prodrug conversion in rat liver microsomes assessed as elution time treated with 10 uM DB868 after 180 mins incubation by HPLC-UV chromatography. The format is ADME. As to conditions: 3 h. An outline of the steps: as §3
(Liver microsomes are vesicles of endoplasmic reticulum, rich in cytochrome P450 enzymes.)

For data set [7], the target named is T3, Cytochrome P450 3A4 (Homo sapiens, UniProt P08684). The experiment in a line: Activity at human recombinant CYP3A4-mediated drug metabolism treated with 5 uM DB868 after 180 mins incubation by HPLC-UV chromatography. The format is ADME. As to conditions: recombinant enzyme, 15 min, in the assay text read “15 mins” for “180 mins”. An outline of the steps:
as §2

The nature of data set [8]: Drug metabolism in sandwich-cultured rat hepatocytes treated with 10 uM DB868 after 4 hrs of incubation by HPLC-MS/MS analysis. The class given is ADME, cell-based, Hepatocyte. An outline of the steps:
as §1

In data set [9] the test system is Liver microsome. The data set can be described thus: Drug metabolism in human liver microsomes assessed as (3Z,3'Z)-6,6'-(furan-2,5-diyl)bis(N'-hydroxynicotinimidamide) formation measured per mg of protein by HPLC-MS/MS analysis. The class given is ADME. The method, boiled down:
(§4)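 M2 formation kinetics: HLM (0.5 mg/mL) with M1 at 0.1–25 µM in phosphate pH 7.4 with MgCl2, started with 2 mM NADPH. Run 5 min in triplicate under initial-rate conditions. Quantified by HPLC/MS/MS and fitted to the Hill equation (S50, Vmax, n).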

Another data set deals with T4, Cytochrome P450 4F2 (Homo sapiens, UniProt P78329).
T4 sequence (P78329 whole entry): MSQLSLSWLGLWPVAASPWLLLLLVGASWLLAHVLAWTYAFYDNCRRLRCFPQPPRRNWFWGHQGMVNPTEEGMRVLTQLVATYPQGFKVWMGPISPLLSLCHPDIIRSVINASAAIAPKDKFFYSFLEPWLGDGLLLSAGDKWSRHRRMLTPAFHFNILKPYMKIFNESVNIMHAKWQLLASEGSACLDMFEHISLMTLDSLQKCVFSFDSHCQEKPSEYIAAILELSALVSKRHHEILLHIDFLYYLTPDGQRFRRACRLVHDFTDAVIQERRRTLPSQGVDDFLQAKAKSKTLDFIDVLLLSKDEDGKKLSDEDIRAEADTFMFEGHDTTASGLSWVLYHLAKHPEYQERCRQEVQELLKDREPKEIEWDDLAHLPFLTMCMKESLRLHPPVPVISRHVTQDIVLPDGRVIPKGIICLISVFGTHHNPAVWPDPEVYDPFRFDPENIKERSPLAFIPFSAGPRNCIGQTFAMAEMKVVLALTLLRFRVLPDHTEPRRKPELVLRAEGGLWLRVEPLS
The experiment in a line: Activity at human recombinant CYP4F2-mediated drug metabolism treated with 5 uM DB868 […] by HPLC-UV chromatography. The format is ADME. As to conditions: recombinant enzyme, 3 h.

The test system of data set [10] is Liver microsome. The data set can be described thus: Drug metabolism in human liver microsomes assessed as (3Z,3'Z)-6,6'-(furan-2,5-diyl)bis(N'-hydroxynicotinimidamide) formation measured by HPLC-MS/MS analysis. The class given is ADME. An outline of the steps:
as §4

Data set [11] addresses T3, Cytochrome P450 3A4. The data set can be described thus: Drug metabolism in human recombinant CYP3A4 treated with at 5 uM DB868 after 15 mins incubation by HPLC-UV chromatography. As to conditions: recombinant enzyme.
The next data set has as its target T5, Cytochrome P450 4F1 (Rattus norvegicus, UniProt P33274).
T5 sequence (P33274 whole entry): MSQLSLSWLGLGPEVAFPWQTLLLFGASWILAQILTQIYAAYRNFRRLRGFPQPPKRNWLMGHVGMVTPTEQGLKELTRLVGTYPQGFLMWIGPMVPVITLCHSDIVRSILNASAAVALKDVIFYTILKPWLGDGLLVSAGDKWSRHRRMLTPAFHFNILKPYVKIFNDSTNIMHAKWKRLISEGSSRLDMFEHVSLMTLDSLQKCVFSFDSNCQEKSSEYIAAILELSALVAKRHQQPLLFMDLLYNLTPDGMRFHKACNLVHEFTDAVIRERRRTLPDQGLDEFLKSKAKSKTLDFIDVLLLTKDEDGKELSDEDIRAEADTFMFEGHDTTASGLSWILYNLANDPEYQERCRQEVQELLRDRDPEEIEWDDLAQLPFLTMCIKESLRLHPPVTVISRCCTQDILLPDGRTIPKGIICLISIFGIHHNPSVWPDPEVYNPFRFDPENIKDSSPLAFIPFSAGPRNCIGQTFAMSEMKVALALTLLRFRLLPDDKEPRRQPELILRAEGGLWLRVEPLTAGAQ
The experiment in a line: Drug metabolism in rat recombinant […] treated with at 5 uM DB868 after 180 mins incubation by HPLC-UV chromatography. The class given is ADME. As to conditions: recombinant enzyme, 3 h.

Data set [12] can be described thus: Drug metabolism in sandwich-cultured rat hepatocytes treated with 10 uM DB868 after 24 hrs of incubation by HPLC-MS/MS analysis. The class given is ADME, cell-based, Hepatocyte. An outline of the steps:
as §1

Data set [13] is described as follows: Ratio of drug metabolism in sandwich-cultured human hepatocytes to drug metabolism in sandwich-cultured rat hepatocytes treated with 10 uM DB868 after 24 hrs of incubation by HPLC-MS/MS analysis.
For data set [14], the system named is Liver microsome. The data set can be described thus: Prodrug conversion in rat liver microsomes treated with 10 uM DB868 after 180 mins incubation by HPLC-UV chromatography. The class given is ADME. As to conditions: 3 h. The method, boiled down: as §3
In data set [15] the test system is Liver microsome. The data set can be described thus: Drug level in human liver microsomes treated with 10 uM DB868 prodrug after 180 mins incubation by HPLC-UV chromatography relative to initial prodrug concentration. The format is ADME. As to conditions: 3 h. The method, boiled down:
as §3

T3 sequence (P08684 whole entry): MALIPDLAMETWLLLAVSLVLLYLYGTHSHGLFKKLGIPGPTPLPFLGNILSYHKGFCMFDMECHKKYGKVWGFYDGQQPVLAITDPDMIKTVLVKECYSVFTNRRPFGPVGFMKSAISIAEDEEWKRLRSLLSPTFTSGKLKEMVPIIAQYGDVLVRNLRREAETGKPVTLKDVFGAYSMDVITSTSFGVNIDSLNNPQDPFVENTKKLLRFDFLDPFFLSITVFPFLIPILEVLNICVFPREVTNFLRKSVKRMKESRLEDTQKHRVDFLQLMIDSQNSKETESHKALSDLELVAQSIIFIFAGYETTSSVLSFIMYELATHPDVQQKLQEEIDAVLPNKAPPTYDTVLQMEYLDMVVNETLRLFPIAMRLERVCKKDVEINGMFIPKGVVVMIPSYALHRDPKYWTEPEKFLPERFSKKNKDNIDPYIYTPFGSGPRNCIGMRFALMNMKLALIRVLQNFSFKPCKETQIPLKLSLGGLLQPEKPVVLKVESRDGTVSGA

For the molecule `N=C(NO)c1ccc(-c2ccc(-c3ccc(C(=N)NO)cn3)o2)nc1`, the Drug metabolism result (in data set [1]; at Cytochrome P450 1A2 [2]; on Cytochrome P450 1A2 [3]; in data set [4]) was “metabolite_detected” in each case. Moreover, the Retention_time in the data set on Liver microsome [5] and in the data set on Liver microsome [6] was 10.5 min throughout.
Consider `CO/N=C(/N)c1ccc(-c2ccc(-c3ccc(/C(N)=N/O)cn3)o2)nc1`, for which the Drug metabolism entry (at Cytochrome P450 3A4 [7]; in [1]; on Cytochrome P450 1A2 [2]; at Cytochrome P450 1A2 [3]; in data set [8]; at Cytochrome P450 4F2) was “metabolite_detected” throughout. In addition, the Drug metabolism result on Cytochrome P450 3A4 [11] and at Cytochrome P450 4F1 was “metabolite_detected” each time. Also, in the data set on Liver microsome [9], the maximal velocity (Vmax) is 180 pmol/min. Moreover, the Retention_time with Liver microsome [5] and in the data set with Liver microsome [6] was 14.5 min in each case. For the same molecule, the S50 with Liver microsome [10] was 18 µM.
In the case of `Cl.N=C(N)c1ccc(-c2ccc(-c3ccc(C(=N)N)cn3)o2)nc1`, the Drug metabolism entry in [4] is recorded as “metabolite_detected”; in data set [12] it was “metabolite_detected”; in the data set on Liver microsome [14], “metabolite_not_detected”; with Liver microsome [15] it was “metabolite_detected”. The Retention_time with Liver microsome [5] is given as 5.8 min. The Ratio in data set [13] came out at 7800.
`CO/N=C(\N)c1ccc(-c2ccc(-c3ccc(C(=N)N)cn3)o2)nc1`: the Drug metabolism entry in data set [1], in data set [4], in data set [8] and in data set [12] was “metabolite_detected” throughout. Also, the Retention_time with Liver microsome [5] and with Liver microsome [6] was 12.3 min in each case.
For `N=C(N)c1ccc(-c2ccc(-c3ccc(/C(N)=N/O)cn3)o2)nc1`, the Retention_time in the data set with Liver microsome [5] and in the data set on Liver microsome [6] was 8.3 min in each case.
